Columns and labels:
[1] = biological target: T1, purified, recombinant RSK2 (Homo sapiens, UniProt P51812); conditions: cited from earlier work
[2] = biological target: T1, purified, recombinant RSK2; assay: in vitro kinase assay, inhibition of purified recombinant RSK2; assay type: biochemical
aqueous solubility = assay type: physicochemical
MCF-7 cells = assay: MCF-7 proliferation; assay type: cell-based, human
In short: (§1)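 Test compound added at time 0 at various concentrations. Proliferation read as cellular ATP content after 48 h of treatment. Values expressed as fold proliferation as a percentage of vehicle-treated cells. n = 3 experiments, each in quadruplicate, with SD and Student's t test against vehicle; for MCF-7, also against the reference inhibitor.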

MCF-10A cells = assay: MCF-10A proliferation; assay type: cell-based; conditions: various concentrations, 48 h
In short: as §1

[3] = tested on: RSK biomarkers (peEF2, cyclin D1, phospho-motif) in MCF-7 cells; assay: RSK biomarkers in PMA-stimulated MCF-7 cells by immunoblotting; assay type: cell-based, human; conditions: MCF-7 cells pre-treated with SL0101 (100 μM) or 7 (25 μM), then PMA
In short: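 MCF-7 cells pretreated with test compound (reference inhibitor 100 μM; analogue 25 μM) or vehicle, then treated with DMSO or the mitogen PMA. Lysates analysed by immunoblotting for RSK biomarkers, including eEF2 phosphorylation.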

[4] = tested on: mitogen-and stress-activated kinase; conditions: cited from earlier work
Aurora B = conditions: [ATP] lower than in the RSK assay; cited from earlier work
p70 S6 kinase = conditions: cited from earlier work
PIM 3 = conditions: [ATP] lower than in the RSK assay; cited from earlier work
[5] = pharmacokinetic analysis, single i.v. or i.p. dose; assay type: in vivo, male CD-1 mice; conditions: male, CD-1, mouse, plasma, other: intravenous (i.v.) or intraperitoneal (i.p.)
In short: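 Single dose given iv or ip to male CD-1 mice in 1:1:15 Cremophor:EtOH:phosphate-buffered saline. Plasma concentrations used to derive half-life, Cmax, C0 (maximum plasma concentration extrapolated to t = 0) and AUC extrapolated to infinity and normalized to dose in mg/kg.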

T1 sequence (P51812 whole entry, species assumed): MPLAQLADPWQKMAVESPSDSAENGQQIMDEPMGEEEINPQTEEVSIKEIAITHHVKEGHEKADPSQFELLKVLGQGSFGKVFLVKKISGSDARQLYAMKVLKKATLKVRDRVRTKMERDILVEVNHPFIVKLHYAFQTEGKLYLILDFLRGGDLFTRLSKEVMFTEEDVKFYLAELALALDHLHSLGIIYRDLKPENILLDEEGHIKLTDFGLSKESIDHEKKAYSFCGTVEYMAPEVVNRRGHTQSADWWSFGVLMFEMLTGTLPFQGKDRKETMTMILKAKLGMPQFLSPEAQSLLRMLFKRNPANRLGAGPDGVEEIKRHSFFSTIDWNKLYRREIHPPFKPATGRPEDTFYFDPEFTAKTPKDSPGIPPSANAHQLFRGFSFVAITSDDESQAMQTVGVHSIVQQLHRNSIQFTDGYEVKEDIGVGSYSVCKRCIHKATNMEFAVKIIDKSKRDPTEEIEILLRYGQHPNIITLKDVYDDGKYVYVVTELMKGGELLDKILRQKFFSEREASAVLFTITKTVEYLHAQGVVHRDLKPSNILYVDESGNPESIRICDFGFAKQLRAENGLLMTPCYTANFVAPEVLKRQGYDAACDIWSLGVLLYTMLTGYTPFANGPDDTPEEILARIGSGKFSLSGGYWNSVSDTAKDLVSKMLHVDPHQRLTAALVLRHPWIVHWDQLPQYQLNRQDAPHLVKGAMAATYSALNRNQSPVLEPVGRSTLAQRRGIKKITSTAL

Structure (SMILES): CC1OC(Oc2c(-c3ccc(O)cc3)oc3cc(O)cc(O)c3c2=O)C(O)C(O)C1O (centres unmarked) [deacetylated SL0101]
- potency for RSK inhibition, fold less potent than SL0101 (1) [1]: ~ 10 fold

Structure (SMILES): CCC[C@@H]1O[C@@H](Oc2c(-c3ccc(O)cc3)oc3cc(O)cc(O)c3c2=O)[C@H](O)[C@H](O)[C@H]1OC(C)=O [compound 5]
- change of RSK2 IC50 in comparison to the 5″-n-propyl analogue 3 [2]: increased the IC50, but this difference was not statistically significant

Structure (SMILES): CCC[C@@H]1O[C@@H](Oc2c(-c3ccc(O)cc3)oc3cc(O)cc(O)c3c2=O)[C@H](OC(C)=O)[C@H](OC(C)=O)[C@H]1OC(C)=O [compound 8]
- change of RSK2 IC50 in comparison to the 5″-n-propyl analogue 3 [2]: doubled the IC50

Structure (SMILES): CCC[C@@H]1O[C@@H](Oc2c(-c3ccc(O)cc3)oc3cc(O)cc(O)c3c2=O)[C@H](O)[C@H](OC(C)=O)[C@H]1OC(C)=O [compound 7]
- solubility (aqueous solubility; aqueous solution): ≤ 25 µM
- ability to inhibit MCF-7 proliferation, fold better compared to SL0101 (1) (MCF-7 cells): 2 fold
- inhibition of MCF-7 proliferation (MCF-7 cells; various concentrations, 48 h): inhibits MCF-7
- inhibition of MCF-10A proliferation (MCF-10A cells): not MCF-10A proliferation
- cyclin D1 levels [3]: decreased cyclin D1 levels
- intensity of band at ~ 27 kDa, (Lys/Arg)XX(Lys/Arg)X(pSer/pThr) motif antibody [3]: intensity decreases
- peEF2 levels compared to the PMA control [3]: increased peEF2 levels

Structure (SMILES): CC(=O)O[C@@H]1[C@@H](OC(C)=O)[C@@H](O)[C@H](Oc2c(-c3ccc(O)cc3)oc3cc(O)cc(O)c3c2=O)O[C@H]1C [SL0101]
- inhibition of mitogen-and stress-activated kinase [4]: did not inhibit
- inhibition of Aurora B (Aurora B): partially inhibit
- solubility (aqueous solubility; carrier of 1:1:15 Cremophor:EtOH:phosphate-buffered saline was required): limited solubility
- inhibition of p70 S6 kinase (p70 S6 kinase): did not inhibit
- inhibition of PIM 3 (PIM 3): partially inhibit
- cyclin D1 levels [3]: decreased cyclin D1 levels
- intensity of band at ~ 27 kDa, (Lys/Arg)XX(Lys/Arg)X(pSer/pThr) motif antibody [3]: intensity decreases
- peEF2 levels compared to the PMA control [3]: increased peEF2 levels
- half-life [5]: < 30 min

Structure (SMILES): CCC[C@@H]1O[C@@H](Oc2c(-c3ccc(O)cc3)oc3cc(O)cc(O)c3c2=O)[C@H](OC(C)=O)[C@H](O)[C@H]1OC(C)=O [compound 6]
- change of RSK2 IC50 in comparison to the 5″-n-propyl analogue 3 [2]: did not alter the IC50

— PMC3601785 (ACS medicinal chemistry letters, 2012)
